The source of these data is ChEMBL document CHEMBL1132493, “Synthesis and in vitro evaluation of new 8-amino-1,4-benzoxazine derivatives as neuroprotective antioxidants” (J Med Chem, 1999).

SMILES strings stand for the structures. Some results are limits rather than exact numbers.

A short description of series [1]: (§1) In vitro neurotoxicity (Maximum Tolerated concentration[MTC]) was measured by quantification of cellular lysis after measurement of LDH activity released from damaged cells. In kind it is toxicity, cell-based. Particulars: mouse, HT-22 cells; read-out: MTC.
A short description of series [2]: (§2) In vitro neurotoxicity (concentration producing 50% toxicity [TC50]) was measured by quantification of cellular lysis after measurement of LDH activity released from damaged cells. In kind it is cell-based. Particulars: mouse, HT-22 cells; read-out: TC50 (the source's name).
In series [3] the test system is HT-22. Put plainly: In vitro neurotoxicity (concentration producing 50% toxicity [TC50]) was measured by (MTT) reduction assay on murine HT-22 hippocampal cell cultures and compared to those of parent exifone. It is filed as functional. The following applies: Mus musculus, read-out: TC50 (the source's name).
Series [4] deals with HT-22. Put plainly: In vitro neurotoxicity (Maximum Tolerated concentration[MTC]) was measured by (MTT) reduction assay on murine HT-22 hippocampal cell cultures and compared to those of parent exifone. It is filed as functional, Mus musculus.
The subject of series [5] is HT-22. Put plainly: In vitro neuroprotective activity estimated through their protective effects against L-homocysteic acid(L-HCA) cytotoxicity) on murine HT-22 hippocampal cell cultures and compared to those of exifone(MTT reduction assay). In kind it is functional, Mus musculus.
Series [6] relates to HT-22. Nature of the series: The concentration producing 50%protection (PC50) was obtained for lactate dehydrogenase (LDH) activity. In vitro neuroprotective activity estimated through their protective effects against L-homocysteic acid(L-HCA) cytotoxicity on murine HT-22 hip pocampal cell cultures and compared to those of exifone. In kind it is functional, Mus musculus.
Series [7] is described as follows: Ratio of MTC to PC50 after measurement of LDH activity; Safety ratio. In kind it is functional. The procedure, abridged: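 Safety index: MTC divided by PC50, both from LDH release in HT-22 cells. MTC comes from 48 h drug exposure alone; PC50 from 1 h antioxidant pretreatment followed by 48 h 2 mM L-HCA exposure. Both derived by linear regression.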
Series [8] is described as follows: Ratio of MTC to PC50 in MTT reduction assay; Safety ratio. It is filed as functional. Put shortly:
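Safety index: MTC divided by PC50, both from MTT reduction in HT-22 cells. MTC comes from 48 h drug exposure alone; PC50 from protection against 48 h 2 mM L-HCA after 1 h pretreatment. Both estimated by linear regression.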

The test system of series [9] is HT-22. Put plainly: In vitro neuroprotective activity estimated through their protective effects against L-homocysteic acid(L-HCA) cytotoxicity) on murine HT-22 hippocampal cell cultures and compared to those of exifone (MTT reduction assay). It is filed as functional, Mus musculus.
In series [10] the test system is HT-22. Nature of the series: The concentration producing 50%protection (PC50) was measured by lactate dehydrogenase (LDH) activity. In vitro neuroprotective activity estimated through their protective effects against L-homocysteic acid(L-HCA) cytotoxicity on murine HT-22 hippocampal cell cultures and compared to those of exifone. In kind it is functional, Mus musculus.

Series [11] has as its system HT-22. Put plainly: (§3) In vitro neurotoxicity (concentration producing 50% toxicity [TC50]) was measured by (MTT) reduction assay on murine HT-22 hippocampal cell cultures and compared to those of parent exifone,. It is filed as functional. Particulars: Mus musculus, read-out: TC50 (the source's name).
Series [12] has as its system HT-22. Nature of the series: In vitro neuroprotective activity estimated through their protective effects against L-homocysteic acid(L-HCA) cytotoxicity) on murine HT-22 hippocampal cell cultures and compared to those of exifone. (MTT reduction assay). It is filed as functional, Mus musculus.
Series [13] in a line: as §3. The following applies: mouse, HT-22 hippocampal cells; read-out: TC50 (the source's name). It is filed as cell-based.
For series [14], the system named is HT-22. Described as §2. The following applies: Mus musculus, read-out: TC50 (the source's name). In kind it is functional.
Series [15] concerns HT-22. Described as §1. In kind it is functional, Mus musculus.

Regarding `O=C(c1ccccc1)c1ccc(O)c2c1NC(CO)CO2` (stereo not drawn), in series [1], the MNTC was 10 µM.
Turning to `CC1(CO)COc2c(NCCO)ccc(C(=O)c3ccccc3)c2N1` (stereo not drawn), the MNTC in series [1] is above 250 µM.
For `CC1(CO)COc2c(NC(CO)CO)ccc(C(=O)c3ccccc3)c2N1` (stereo not drawn), the MNTC in series [1] was above 250 µM.
Same read-out and setting: as for `O=C(C1=CC=C(O)C2(O)OCC(CO)N=C12)c1ccccc1` (stereo not drawn), the figure is 25 µM.
Consider `CC(C)(C)C1COc2c(NCCc3ccccc3)ccc(C(=O)c3ccccc3)c2N1` (stereo not drawn), for which the CC50 (in series [2]; in the series with HT-22 [3]) was above 250 µM in each case. Also, in the series on HT-22 [4], the MTC came out at 100 µM. Besides, in series [1], the MNTC is 250 µM. The PC50 was 8.8 µM in the series with HT-22 [5] and 8.9 µM in the series on HT-22 [6]. Besides, the Ratio was found to be 28 in series [7] and 11 in [8].
`CC(C)(C)C1COc2c(O)ccc(C(=O)c3ccccc3)c2N1` (stereo not drawn): in series [1], the MNTC came out at 5 µM.
For `O=C(c1ccccc1)c1ccc(O)c2c1NC1(CCCC1)CO2`, the CC50 stood at 36.4 µM in [2] and 37.5 µM with HT-22 [3]. The MTC in the series with HT-22 [4] worked out at 25 µM. The MNTC in [1] worked out at 25 µM. The PC50 with HT-22 [9] was 25 µM; with HT-22 [10], 18.4 µM. The results for the Ratio in series [7] and in series [8] were 1.4 and 1, respectively.
As for `CC1(C)COc2c(NCCO)ccc(C(=O)c3ccccc3)c2N1`, the MNTC in series [1] was 100 µM.
Take `CC1(C)COc2c(NC(CO)CO)ccc(C(=O)c3ccccc3)c2N1`: in series [1], the MNTC is above 250 µM.
`O=C(c1ccccc1)c1ccc(NCc2ccccc2)c2c1NC1(CCCC1)CO2`: the CC50 (in series [2]; with HT-22 [3]) was above 250 µM in each case. In addition, in the series on HT-22 [4], the MTC was above 250 µM. Moreover, the MNTC in series [1] was above 250 µM. Further, the figures for the PC50 in the series on HT-22 [5] and in the series with HT-22 [10] were 6.9 µM and 7.1 µM, respectively. Further, the Ratio in series [7] and in [8] was above 36 in each case.
With `CC(C)(C)C1COc2c(NCc3ccccc3)ccc(C(=O)c3ccccc3)c2N1` (stereo not drawn), the MNTC in series [1] was above 250 µM.
For `O=C(c1ccccc1)c1ccc(NC(CO)CO)c2c1NC(CO)CO2` (stereo not drawn), in series [1], the MNTC is above 250 µM.
Turning to `CC(C)CCNc1ccc(C(=O)c2ccccc2)c2c1OCC(C)(C)N2`, the MNTC in series [1] turned out to be 10 µM.
As to `CC(C)CCNc1ccc(C(=O)c2ccccc2)c2c1OCC(c1ccccc1)(c1ccccc1)N2`, the MNTC in series [1] is above 250 µM.
As for `O=C(C1=CC=C(O)C2(O)OCC3(CCCC3)N=C12)c1ccccc1` (stereo not drawn), the CC50 with HT-22 [11] is 109 µM; in series [2], above 250 µM. Further, in the series with HT-22 [4], the MTC is 50 µM. The MNTC in [1] turned out to be 50 µM. The PC50 was 47.4 µM in the series with HT-22 [12] and 40.9 µM in the series on HT-22 [6]. Also, the Ratio in series [7] came out at 1.2; in series [8], 1.1.
Consider `CC(C)(C)C1COC2(O)C(O)=CC=C(C(=O)c3ccccc3)C2=N1` (stereo not drawn), for which the CC50 came out at 17.6 µM in series [13] and 38.1 µM with HT-22 [14]. The MTC in the series with HT-22 [4] and in the series with HT-22 [15] was 10 µM in each case. Also, the PC50 with HT-22 [12] is 6.5 µM; in the series with HT-22 [6], 5.8 µM. The Ratio came out at 1.7 in [7] and 1.5 in [8].
Regarding `O=C(c1ccccc1)c1ccc(NCCO)c2c1NC(CO)(CO)CO2`, the MNTC in series [1] was above 250 µM.
Turning to `CC(C)CNc1ccc(C(=O)c2ccccc2)c2c1OCC1(CCCC1)N2`, the CC50 (in series [2]; in the series on HT-22 [3]) was above 250 µM each time. In the series with HT-22 [4], the MTC was determined as 10 µM. In addition, in [1], the MNTC is above 250 µM. The PC50 in the series with HT-22 [5] and with HT-22 [10] was above 10 µM each time. For the same compound, the Ratio in [7] and in series [8] was below 1 in each case.
`CC1(C)COc2c(NCc3ccccc3)ccc(C(=O)c3ccccc3)c2N1`: the MNTC in series [1] is above 250 µM.
On to `CC(C)CCNc1ccc(C(=O)c2ccccc2)c2c1OCC(C(C)(C)C)N2` (stereo not drawn), for which the MNTC in [1] was 10 µM.
As for `O=C(c1ccccc1)c1ccc(NCc2ccccc2)c2c1NC(c1ccccc1)(c1ccccc1)CO2`, in [1], the MNTC was above 250 µM.
